# Source: ChEMBL document CHEMBL5137084 (J Med Chem, 2022)
# Legend:
# [1] = Metabolic stability of the compound in carboxylesterase 1 knockout mouse liver assessed as parent compound remaining at 10 uM measured after 1 hr in by UPLC analysis; type: ADME, tissue-based
# Method in brief: (§1)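 Plasma, or liver or brain homogenised 10-fold in 0.1 M potassium phosphate buffer, from CES1−/− mice. Spiked with 10 μM prodrug (final) and shaken at 37 °C for 1 h, in triplicate. Samples at 0 and 1 h were quenched with three volumes of acetonitrile containing losartan. Intact prodrug was measured by UHPLC-orbitrap MS and expressed as % remaining, mean ± SE.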
# [2] = Metabolic stability of the compound in carboxylesterase 1 knockout mouse plasma assessed as parent compound remaining at 10 uM measured after 1 hr in by UPLC analysis; type: ADME, cell-free; method in brief: as §1
# [3] = Metabolic stability of the compound in carboxylesterase 1 knockout mouse brain assessed as parent compound remaining at 10 uM measured after 1 hr in by UPLC analysis; type: ADME, tissue-based; method in brief: as §1
# [4] = Prodrug conversion in carboxylesterase 1 knockout C57BL/6 mouse brain assessed as increase in 2,6-Dimethoxy-4-(4-phenyl-5-thiophen-2-yl-1H-imidazol-2-yl)phenol release at 10 mg/kg, po administered as single dose measured after 2 hrs by LC-MS/MS analysis; type: ADME, organism-based; conditions: in vivo
# [5] = Prodrug conversion in carboxylesterase 1 knockout C57BL/6 mouse plasma assessed as increase in 2,6-Dimethoxy-4-(4-phenyl-5-thiophen-2-yl-1H-imidazol-2-yl)phenol release at 10 mg/kg, po administered as single dose measured after 2 hrs by LC-MS/MS analysis; type: ADME, organism-based; conditions: in vivo
# [6] = Stability in carboxylesterase 1 knockout C57BL/6 mouse brain assessed as intact compound level at 15.12 mg/kg, po administered as single dose measured upto 8 hrs by LC-MS/MS analysis; type: ADME, organism-based; conditions: read-out: Stability
# [7] = Half life in carboxylesterase 1 knockout C57BL/6 mouse brain at 15.12 mg/kg, po administered as single dose measured upto 8 hrs by LC-MS/MS analysis; type: ADME, organism-based
# [8] = Tmax in carboxylesterase 1 knockout C57BL/6 mouse brain at 15.12 mg/kg, po administered as single dose measured upto 8 hrs by LC-MS/MS analysis; type: ADME, organism-based
# [9] = Prodrug conversion in carboxylesterase 1 knockout C57BL/6 mouse brain assessed as Cmax of 2,6-Dimethoxy-4-(4-phenyl-5-thiophen-2-yl-1H-imidazol-2-yl)phenol at 15.12 mg/kg, po administered as single dose measured upto 8 hrs by LC-MS/MS analysis; type: ADME, organism-based; parameters: dose 15.12 mg/kg, time < 8 hrs, route po; conditions: in vivo
# [10] = Tmax in carboxylesterase 1 knockout C57BL/6 mouse plasma at 15.12 mg/kg, po administered as single dose measured upto 8 hrs by LC-MS/MS analysis; type: ADME, organism-based
# [11] = Prodrug conversion in carboxylesterase 1 knockout C57BL/6 mouse brain assessed as AUC of 2,6-Dimethoxy-4-(4-phenyl-5-thiophen-2-yl-1H-imidazol-2-yl)phenol at 15.12 mg/kg, po administered as single dose measured upto 8 hrs by LC-MS/MS analysis; type: ADME, organism-based; parameters: time < 8 hrs, dose 15.12 mg/kg, route po; conditions: in vivo
# [12] = Half life in carboxylesterase 1 knockout C57BL/6 mouse plasma at 15.12 mg/kg, po administered as single dose measured upto 8 hrs by LC-MS/MS analysis; type: ADME, organism-based
# [13] = Stability in carboxylesterase 1 knockout C57BL/6 mouse plasma assessed as intact compound level at 15.12 mg/kg, po administered as single dose measured upto 8 hrs by LC-MS/MS analysis; type: ADME, organism-based; conditions: read-out: Stability
# [14] = Prodrug conversion in carboxylesterase 1 knockout C57BL/6 mouse brain assessed as increase in 2,6-Dimethoxy-4-(4-phenyl-5-thiophen-2-yl-1H-imidazol-2-yl)phenol release at 15.12 mg/kg, po administered as single dose measured after 2 hrs by LC-MS/MS analysis; type: ADME, organism-based; conditions: in vivo
# [15] = Prodrug conversion in carboxylesterase 1 knockout C57BL/6 mouse plasma assessed as Cmax of 2,6-Dimethoxy-4-(4-phenyl-5-thiophen-2-yl-1H-imidazol-2-yl)phenol at 15.12 mg/kg, po administered as single dose measured upto 8 hrs by LC-MS/MS analysis; type: ADME, organism-based; parameters: dose 15.12 mg/kg, time < 8 hrs, route po; conditions: in vivo
# [16] = Prodrug conversion in carboxylesterase 1 knockout C57BL/6 mouse plasma assessed as AUC of 2,6-Dimethoxy-4-(4-phenyl-5-thiophen-2-yl-1H-imidazol-2-yl)phenol at 15.12 mg/kg, po administered as single dose measured upto 8 hrs by LC-MS/MS analysis; type: ADME, organism-based; parameters: time < 8 hrs, dose 15.12 mg/kg, route po; conditions: in vivo
# [17] = Drug release in carboxylesterase 1 knockout C57BL/6 mouse brain at 10 mg/kg, po administered as single dose measured after 2 hrs by LC-MS/MS analysis; type: ADME, organism-based; conditions: in vivo
# Method in brief: (§2)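 Mice are killed 2 h post-dose by CO2, with cardiac-puncture plasma and whole brain taken. After acetonitrile/losartan extraction, released parent and intact prodrug are measured by LC-MS/MS. Brain-to-plasma ratio is computed from released-parent levels; mean ± SEM.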
# [18] = Tmax in carboxylesterase 1 knockout C57BL/6 mouse plasma at 10 mg/kg, po administered as single dose measured upto 8 hrs by LC-MS/MS analysis; type: ADME, organism-based
# Method in brief: (§3)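 Cardiac blood is spun to plasma and brains are flash frozen. Intact prodrug and released parent are quantified by LC-MS/MS against matrix-matched standards. Parameters come from non-compartmental analysis; mean ± SEM.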
# [19] = Half life in carboxylesterase 1 knockout C57BL/6 mouse plasma at 10 mg/kg, po administered as single dose measured upto 8 hrs by LC-MS/MS analysis; type: ADME, organism-based; method in brief: as §3
# [20] = Cmax in carboxylesterase 1 knockout C57BL/6 mouse plasma at 10 mg/kg, po administered as single dose measured upto 8 hrs by LC-MS/MS analysis; type: ADME, organism-based; parameters: time < 8 hrs, dose 10 mg/kg, route po; conditions: in vivo; method in brief: as §3
# [21] = AUC in carboxylesterase 1 knockout C57BL/6 mouse brain at 10 mg/kg, po administered as single dose measured upto 8 hrs by LC-MS/MS analysis; type: ADME, organism-based; parameters: time < 8 hrs, dose 10 mg/kg, route po; conditions: in vivo; method in brief: as §3
# [22] = Drug release in carboxylesterase 1 knockout C57BL/6 mouse plasma at 10 mg/kg, po administered as single dose measured after 2 hrs by LC-MS/MS analysis; type: ADME, organism-based; conditions: in vivo, read-out: Activity; method in brief: as §2
# [23] = Brain to plasma ratio in carboxylesterase 1 knockout C57BL/6 mouse at 10 mg/kg, po administered as single dose measured after 2 hrs by LC-MS/MS analysis; type: ADME, organism-based; method in brief: as §2
# [24] = Tmax in carboxylesterase 1 knockout C57BL/6 mouse brain at 10 mg/kg, po administered as single dose measured upto 8 hrs by LC-MS/MS analysis; type: ADME, organism-based; method in brief: as §3
# [25] = Cmax in carboxylesterase 1 knockout C57BL/6 mouse brain at 10 mg/kg, po administered as single dose measured upto 8 hrs by LC-MS/MS analysis; type: ADME, organism-based; parameters: time < 8 hrs, dose 10 mg/kg, route po; conditions: in vivo; method in brief: as §3
# [26] = Half life in carboxylesterase 1 knockout C57BL/6 mouse brain at 10 mg/kg, po administered as single dose measured upto 8 hrs by LC-MS/MS analysis; type: ADME, organism-based; method in brief: as §3
# [27] = AUC in carboxylesterase 1 knockout C57BL/6 mouse plasma at 10 mg/kg, po administered as single dose measured upto 8 hrs by LC-MS/MS analysis; type: ADME, organism-based; parameters: time < 8 hrs, dose 10 mg/kg, route po; conditions: in vivo; method in brief: as §3
# [28] = Prodrug conversion in carboxylesterase 1 knockout C57BL/6 mouse assessed as increase in 2,6-Dimethoxy-4-(4-phenyl-5-thiophen-2-yl-1H-imidazol-2-yl)phenol release at 10 mg/kg, po administered as single dose measured after 2 hrs by LC-MS/MS analysis; type: ADME, organism-based; conditions: in vivo
# [29] = Stability in carboxylesterase 1 knockout C57BL/6 mouse assessed as intact compound level at 10 mg/kg, po administered as single dose measured upto 8 hrs by LC-MS/MS analysis; type: ADME, organism-based; conditions: in vivo, read-out: Stability
# [30] = Ratio of prodrug conversion in carboxylesterase 1 knockout C57BL/6 mouse brain to plasma assessed as 2,6-Dimethoxy-4-(4-phenyl-5-thiophen-2-yl-1H-imidazol-2-yl)phenol release at 10 mg/kg, po administered as single dose measured after 2 hrs by LC-MS/MS analysis; type: ADME, organism-based; method in brief: as §2
Compound,Stability [1] [%],Stability [2] [%],Stability [3] [%],further results
COc1cc(-c2nc(-c3ccccc3)c(-c3cccs3)[nH]2)cc(OC)c1OP(=O)(O)O,55,91,102,
CCC1CCCC(CC)N1C(=O)Oc1c(OC)cc(-c2nc(-c3ccccc3)c(-c3cccs3)[nH]2)cc1OC (centres undefined),51,78,90,
COc1cc(-c2nc(-c3ccccc3)c(-c3cccs3)[nH]2)cc(OC)c1OC(=O)N1C2CCC1CC(N1CCCCC1)C2 (centres undefined),78,87,84,
COc1cc(-c2nc(-c3ccccc3)c(-c3cccs3)[nH]2)cc(OC)c1OC(=O)C1=CN(C)C=CC1,22,52,46,Drug metabolism [4]: 2.2 nM; Drug metabolism [5]: 28.3 nM
CCCCCN(C)C(=O)Oc1c(OC)cc(-c2nc(-c3ccccc3)c(-c3cccs3)[nH]2)cc1OC,85,50,86,
COc1cc(-c2nc(-c3ccccc3)c(-c3cccs3)[nH]2)cc(OC)c1OC(=O)N1CCC(N2CCCCC2)CC1,,90,48,concentration at 8 h [6]: 86.5 nM; half-life [7]: 180 min; Tmax [8]: 60 min; Cmax [9]: 403 pmol·h/g; Tmax [10]: 60 min; AUC [11]: 187.1 pmol·h/g; half-life [12]: 84 min; concentration at 8 h [13]: 195 nM; Drug metabolism [14]: 72.3 nM; Cmax [15]: 148.9 pmol·h/g; AUC [16]: 273.4 pmol·h/g
COc1cc(-c2nc(-c3ccccc3)c(-c3cccs3)[nH]2)cc(OC)c1OC(=O)C(C)(C)C,0,1,93,
COc1cc(-c2nc(-c3ccccc3)c(-c3cccs3)[nH]2)cc(OC)c1OCOP(=O)(O)O,21,96,1,
COc1cc(-c2nc(-c3cccs3)c(-c3ccccc3)[nH]2)cc(OC)c1O,98,103,89,Activity [17]: 4.9 nM; Tmax [18]: 30 min; half-life [19]: 27.6 min; Cmax [20]: 307 nM; AUC [21]: 52.8 pmol·h/g; concentration [22]: 23 nM; Kp at 2 h [23]: 0.1; Tmax [24]: 30 min; Cmax [25]: 60 pmol/g; half-life [26]: 37.8 min; AUC [27]: 0.27 µM·h
COc1cc(-c2nc(-c3ccccc3)c(-c3cccs3)[nH]2)cc(OC)c1OC(C)=O,0,28,6,
CCCCCNC(=O)Oc1c(OC)cc(-c2nc(-c3ccccc3)c(-c3cccs3)[nH]2)cc1OC,83,60,68,
COc1cc(-c2nc(-c3ccccc3)c(-c3cccs3)[nH]2)cc(OC)c1OC(=O)OC(OC(=O)C(C)(C)C)c1ccccc1 (centres undefined),80,83,69,
COc1cc(-c2nc(-c3ccccc3)c(-c3cccs3)[nH]2)cc(OC)c1OC(=O)N1C2CCCC1CC2,95,85,76,
COc1cc(-c2nc(-c3ccccc3)c(-c3cccs3)[nH]2)cc(OC)c1OCOP(=O)(O)OCOC(=O)OC(C)C,11,100,79,
COc1cc(-c2nc(-c3ccccc3)c(-c3cccs3)[nH]2)cc(OC)c1OC(=O)N(C)C,100,96,100,Drug metabolism [28]: 540.9 nM; concentration at 8 h [29]: 4300 nM
CCCCCC(=O)Oc1c(OC)cc(-c2nc(-c3ccccc3)c(-c3cccs3)[nH]2)cc1OC,1,13,63,Drug metabolism [4]: 36.5 nM; BPR [30]: 0.1; Drug metabolism [5]: 355 nM
CCCCCCCNC(=O)Oc1c(OC)cc(-c2nc(-c3ccccc3)c(-c3cccs3)[nH]2)cc1OC,97,60,84,
